Columns and labels:
Format in all cases: functional
MDA-MB-468 = experiment: Cytotoxicity against human MDA-MB-468 cells assessed as growth inhibition after 48 hrs by SRB assay
Method in brief: (§1)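 NCI 60-cell-line screen, five-dose stage: each cell line exposed for 48 h to five concentrations spanning five log steps; cellular protein measured by sulforhodamine B colorimetry. A time-zero cell control and plates without drug are used to derive GI50, TGI and LC50 from log-concentration dose-response curves.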

T47D = experiment: Cytotoxicity against human T47D cells assessed as growth inhibition after 48 hrs by SRB assay
Method in brief: (§2)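 NCI 60-cell-line screen, two stages. Five-dose testing at […]. Cellular protein measured by sulforhodamine B colorimetry after 48 h drug exposure. A time-zero control and drug-free plates are used to derive GI50, TGI and LC50 from dose-response curves plotted as log10 concentration per cell line.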

MDA-MB-231 = experiment: Cytotoxicity against human MDA-MB-231 cells assessed as growth inhibition after 48 hrs by SRB assay; method in brief: as §1
MCF7 = experiment: Cytotoxicity against human MCF7 cells assessed as growth inhibition after 48 hrs by SRB assay; method in brief: as §1
SN12C = experiment: Cytotoxicity against human SN12C cells assessed as growth inhibition after 48 hrs by SRB assay; method in brief: as §2
RXF 393 = experiment: Cytotoxicity against human RXF393 cells assessed as growth inhibition after 48 hrs by SRB assay; method in brief: as §1
A498 = experiment: Cytotoxicity against human A498 cells assessed as growth inhibition after 48 hrs by SRB assay
Method in brief: (§3)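 NCI 60-cell-line five-dose screen at […]. Drug exposure was 48 h, followed by sulforhodamine B protein staining. GI50, TGI and LC50 were calculated against a time-zero control and untreated plates, with dose–response curves plotted from log10 concentration.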

786-0 = experiment: Cytotoxicity against human 786-0 cells assessed as growth inhibition after 48 hrs by SRB assay; method in brief: as §3
[1] = (§4) Cytotoxicity against human OVCAR4 cells assessed as growth inhibition after 48 hrs by SRB assay; settings: OVCAR-4, 48 h; method in brief: as §1
OVCAR-4 = experiment: as §4; method in brief: as §1
IGROV-1 = experiment: Cytotoxicity against human IGROV1 cells assessed as growth inhibition after 48 hrs by SRB assay; method in brief: as §3
SK-MEL-5 = experiment: Cytotoxicity against human SK-MEL-5 cells assessed as growth inhibition after 48 hrs by SRB assay; method in brief: as §1
SK-MEL-28 = experiment: Cytotoxicity against human SK-MEL-28 cells assessed as growth inhibition after 48 hrs by SRB assay; method in brief: as §1
MDA-MB-435 = experiment: Cytotoxicity against human MDA-MB-435 cells assessed as growth inhibition after 48 hrs by SRB assay; method in brief: as §1
SNB-19 = experiment: Cytotoxicity against human SNB19 cells assessed as growth inhibition after 48 hrs by SRB assay; method in brief: as §2
SF-295 = experiment: Cytotoxicity against human SF295 cells assessed as growth inhibition after 48 hrs by SRB assay; method in brief: as §1
KM12 = experiment: Cytotoxicity against human KM12 cells assessed as growth inhibition after 48 hrs by SRB assay; method in brief: as §3
HCT-15 = experiment: Cytotoxicity against human HCT15 cells assessed as growth inhibition after 48 hrs by SRB assay; method in brief: as §3
HCC 2998 = experiment: Cytotoxicity against human HCC2998 cells assessed as growth inhibition after 48 hrs by SRB assay; method in brief: as §3
NCI-H23 = experiment: Cytotoxicity against human NCI-H23 cells assessed as growth inhibition after 48 hrs by SRB assay; method in brief: as §1
A549 = experiment: Cytotoxicity against human A549 cells assessed as growth inhibition after 48 hrs by SRB assay; method in brief: as §3
SR = experiment: Cytotoxicity against human SR cells assessed as growth inhibition after 48 hrs by SRB assay; method in brief: as §2
MOLT-4 = experiment: Cytotoxicity against human MOLT4 cells assessed as growth inhibition after 48 hrs by SRB assay; method in brief: as §1
K562 = experiment: Cytotoxicity against human K562 cells assessed as growth inhibition after 48 hrs by SRB assay; method in brief: as §3
HL-60(TB) = experiment: Cytotoxicity against human HL-60(TB) cells assessed as growth inhibition after 48 hrs by SRB assay
Method in brief: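 NCI 60-cell panel five-concentration stage (0.01, 0.1, 1, 10, 100) in HL-60(TB). Cellular protein was measured by sulforhodamine B colorimetry after 48 h of exposure. A time-zero cell control and untreated plates allowed calculation of GI50, TGI and LC50. These were read from log10 concentration dose-response curves.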

[2] = Cytotoxicity against human Hs578T cells assessed as cell growth at 10 uM after 48 hrs by SRB assay; settings: Hs-578T, read-out: Activity

**Q.** Which results are given for `CN(C)CCCSc1nc2ccc3c(c2[nH]1)C(=O)c1ccccc1C3=O`?
**A.** growth inhibition (GI) (MDA-MB-468): Dose-dependent effect; GI50 (MDA-MB-468; MDA-MB-468, 48 h): < 0.01 µM; TGI (MDA-MB-468; MDA-MB-468, 48 h): 0.439 µM; GI50 (T47D): 8.73 µM; TGI (T47D): 24.8 µM; growth inhibition (GI) (T47D): Dose-dependent effect; growth inhibition (GI) (MDA-MB-231): Dose-dependent effect; GI50 (MDA-MB-231; MDA-MB-231, 48 h): 4.96 µM; TGI (MDA-MB-231; MDA-MB-231, 48 h): 19.3 µM; growth inhibition (GI) (MCF7): Dose-dependent effect; GI50 (MCF7; MCF7, 48 h): 0.202 µM; TGI (MCF7; MCF7, 48 h): 4.21 µM; GI50 (SN12C): 3.26 µM; TGI (SN12C): 16.5 µM; growth inhibition (GI) (SN12C): Dose-dependent effect; CC50 (SN12C; read-out: LC50 (the source's name)): 40.6 µM; growth inhibition (GI) (RXF 393): Dose-dependent effect; GI50 (RXF 393; RXF 393, 48 h): 1.89 µM; TGI (RXF 393; RXF 393, 48 h): 12.8 µM; CC50 (RXF 393; RXF 393, 48 h, read-out: LC50 (the source's name)): 42.3 µM; growth inhibition (GI) (A498): Dose-dependent effect; GI50 (A498; A498, 48 h): 12.1 µM; TGI (A498; A498, 48 h): 24.8 µM; CC50 (A498; A498, 48 h, read-out: LC50 (the source's name)): 51 µM; growth inhibition (GI) (786-0): Dose-dependent effect; GI50 (786-0; 786-0, 48 h): 9.73 µM; TGI (786-0; 786-0, 48 h): 23.8 µM; GI50 [1]: 0.031 µM; TGI [1]: 5.04 µM; growth inhibition (GI) (OVCAR-4): Dose-dependent effect; growth inhibition (GI) (IGROV-1): Dose-dependent effect; GI50 (IGROV-1; IGROV-1, 48 h): 0.329 µM; TGI (IGROV-1; IGROV-1, 48 h): 12.8 µM; growth inhibition (GI) (SK-MEL-5): Dose-dependent effect; GI50 (SK-MEL-5; SK-MEL-5, 48 h): 11.1 µM; TGI (SK-MEL-5; SK-MEL-5, 48 h): 23.1 µM; growth inhibition (GI) (SK-MEL-28): Dose-dependent effect; GI50 (SK-MEL-28; SK-MEL-28, 48 h): 13.5 µM; TGI (SK-MEL-28; SK-MEL-28, 48 h): 26.3 µM; growth inhibition (GI) (MDA-MB-435): Dose-dependent effect; GI50 (MDA-MB-435; MDA-MB-435, 48 h): 10.4 µM; TGI (MDA-MB-435; MDA-MB-435, 48 h): 22.2 µM; growth inhibition (GI) (SNB-19): Dose-dependent effect; GI50 (SNB-19; SNB-19, 48 h): 7.2 µM; TGI (SNB-19; SNB-19, 48 h): 20.7 µM; growth inhibition (GI) (SF-295): Dose-dependent effect; GI50 (SF-295; SF-295, 48 h): 14.8 µM; TGI (SF-295; SF-295, 48 h): 28.4 µM; growth inhibition (GI) (KM12): Dose-dependent effect; GI50 (KM12; KM12, 48 h): 1.96 µM; TGI (KM12; KM12, 48 h): 7.24 µM; CC50 (KM12; KM12, 48 h, read-out: LC50 (the source's name)): 27.4 µM; growth inhibition (GI) (HCT-15): Dose-dependent effect; GI50 (HCT-15; HCT-15, 48 h): 0.68 µM; TGI (HCT-15; HCT-15, 48 h): 15 µM; growth inhibition (GI) (HCC 2998): Dose-dependent effect; GI50 (HCC 2998; HCC 2998, 48 h): 4.14 µM; TGI (HCC 2998; HCC 2998, 48 h): 17.7 µM; CC50 (HCC 2998; HCC 2998, 48 h, read-out: LC50 (the source's name)): 43.4 µM; growth inhibition (GI) (NCI-H23): Dose-dependent effect; TGI (NCI-H23; NCI-H23, 48 h): 19.7 µM; growth inhibition (GI) (A549): Dose-dependent effect; TGI (A549; A549, 48 h): 12.6 µM; GI50 (SR): 0.43 µM; TGI (SR): 3.47 µM; growth inhibition (GI) (SR): Dose-dependent effect; growth inhibition (GI) (MOLT-4): Dose-dependent effect; GI50 (MOLT-4; MOLT-4, 48 h): 2.06 µM; TGI (MOLT-4; MOLT-4, 48 h): 6.6 µM; growth inhibition (GI) (K562): Dose-dependent effect; GI50 (K562; K562, 48 h): 2.04 µM; TGI (K562; K562, 48 h): 4.73 µM; CC50 (K562; K562, 48 h, read-out: LC50 (the source's name)): 13.6 µM; growth inhibition (GI) (HL-60(TB)): Dose-dependent effect; GI50 (HL-60(TB); HL-60, 48 h): 2.41 µM; TGI (HL-60(TB); HL-60, 48 h): 8.52 µM; growth at 10 µM [2]: 69.3%

Reference: ChEMBL document CHEMBL3120102, “Structure-based design, synthesis and biological evaluation of novel anthra[1,2-d]imidazole-6,11-dione homologues as potential antitumor agents” (2013)
